From ChEMBL document CHEMBL4765367, “Design, synthesis and antimicrobial evaluation of novel glycosylated-fluoroquinolones derivatives” (Eur J Med Chem, 2020)
Values after ≈ are worked out from the molar mass of the structure shown. Structures can show the parent of a compound that is named as a salt. Active and inactive are the calls of the source. The calls are words filed in the database; no cut-off is given here.

Key:
Escherichia coli [1] = experiment: Potency index, ratio of norfloxacin MIC to test compound MIC for fluoroquinolone-resistant Escherichia coli measured after 24 hrs by microbroth dilution method; assay type: functional
Candida albicans = experiment: Antifungal activity against Candida albicans ATCC 10231 assessed as reduction in fungal growth incubated for 48 hrs by broth microdilution method; assay type: functional
Escherichia coli [2] = experiment: Antimicrobial activity against fluoroquinolone-resistant Escherichia coli assessed as inhibition of microbial growth incubated for 24 hrs by microbroth dilution method; assay type: functional
Escherichia coli [3] = experiment: Antimicrobial activity against Escherichia coli O157:H7 assessed as inhibition of microbial growth incubated for 24 hrs by microbroth dilution method; assay type: functional
Pseudomonas aeruginosa = experiment: Antimicrobial activity against Pseudomonas aeruginosa ATCC 9627 assessed as inhibition of microbial growth incubated for 24 hrs by microbroth dilution method; assay type: functional
Summary of the method: (§1)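 Bacteria were grown in suitable medium at 37 °C for 24 h and adjusted to 0.5 McFarland. Compound DMSO stocks were two-fold serially diluted in broth, and 10^6 inoculum was added. Plates were incubated at 37 °C for 24 h and read at A625. MIC is the lowest concentration showing no viability. Fluoroquinolone positive controls, DMSO negative, sterility and growth controls were included; triplicate.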

Fusarium solani = experiment: Antifungal activity against Fusarium solani ATCC 36031 assessed as reduction in fungal growth incubated for 48 hrs by broth microdilution method; assay type: functional
Summary of the method: (§2)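 Conidia were harvested from cultures grown on malt extract agar at 30 °C for 7 d and counted by hemocytometer (mean of three counts). Stock suspensions were diluted 1:50 in malt extract broth. Compounds were made as 4.0 mg/mL DMSO stocks and two-fold serially diluted in broth. Plates were incubated at 30 °C for 48 h and read at A405. MIC is the lowest concentration with no viability. Fluconazole was the positive control, DMSO the vehicle; triplicate.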

Staphylococcus aureus [4] = experiment: Antimicrobial activity against methicillin-sensitive Staphylococcus aureus ATCC 9253 assessed as inhibition of microbial growth incubated for 24 hrs by microbroth dilution method; assay type: functional; summary of the method: as §1
Escherichia coli [5] = experiment: Antimicrobial activity against Escherichia coli NCTC 11954 producing penicillinase assessed as inhibition of microbial growth incubated for 24 hrs by microbroth dilution method; assay type: functional; summary of the method: as §1
Penicillium chrysogenum = experiment: Antifungal activity against Penicillium chrysogenum ATCC 10106 assessed as reduction in fungal growth incubated for 48 hrs by broth microdilution method; assay type: functional; summary of the method: as §2
L6 = experiment: Cytotoxicity against rat L6 cells assessed as inhibition of cell viability incubated for 24 hrs by MTT assay; assay type: cell-based; conditions: L6, 24 h
Summary of the method: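 L6 rat myoblasts were grown in glucose-DMEM with 10% FBS, 1 mM L-glutamine, penicillin and streptomycin at 37 °C in 5% CO2. They were seeded at 2 × 10^4 cells/well and allowed to attach for 24 h. Cells were exposed to graded concentrations for 24 h, with 0.1% DMSO as vehicle. MTT (0.5 mg/mL) was added for 4 h, formazan was dissolved in DMSO, and A570 was read. Viability is given relative to vehicle. IC50 came from dose-effect curves; triplicate.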

Listeria monocytogenes = experiment: Antimicrobial activity against Listeria monocytogenes ATCC 19115 assessed as inhibition of microbial growth incubated for 24 hrs by microbroth dilution method; assay type: functional; summary of the method: as §1
Escherichia coli [6] = experiment: Antimicrobial activity against Escherichia coli ATCC 8739 assessed as inhibition of microbial growth incubated for 24 hrs by microbroth dilution method; assay type: functional; summary of the method: as §1
Aspergillus flavus = experiment: Antifungal activity against Aspergillus flavus ATCC 9643 assessed as reduction in fungal growth incubated for 48 hrs by broth microdilution method; assay type: functional; summary of the method: as §2
Stachybotrys chartarum [7] = experiment: Potency index, ratio of fluconazole MIC to test compound MIC for Stachybotrys chartarum IBT 7711 measured after 48 hrs by broth microdilution method; assay type: functional
Stachybotrys chartarum [8] = experiment: Antifungal activity against Stachybotrys chartarum IBT 7711 assessed as reduction in fungal growth incubated for 48 hrs by broth microdilution method; assay type: functional; summary of the method: as §2
Staphylococcus aureus [9] = experiment: Antimicrobial activity against methicillin-resistant Staphylococcus aureus ATCC 33591 assessed as inhibition of microbial growth incubated for 24 hrs by microbroth dilution method; assay type: functional
Salmonella enterica = experiment: Antimicrobial activity against Salmonella enterica ATCC 13312 assessed as inhibition of microbial growth incubated for 24 hrs by microbroth dilution method; assay type: functional; summary of the method: as §1
Escherichia coli [10] = experiment: Potency index, ratio of ciprofloxacin HCl MIC to test compound MIC for fluoroquinolone-resistant Escherichia coli measured after 24 hrs by microbroth dilution method; assay type: functional

CCn1cc(C(=O)N[C@H]2C(OC(C)=O)O[C@H](COC(C)=O)[C@@H](OC(C)=O)[C@@H]2OC(C)=O)c(=O)c2cc(F)c(N3CCN(C(C)=O)CC3)cc21 (stereo not given in full)
Ratio (Escherichia coli [1]): 2 | MIC (Candida albicans): 5.6 µM (≈ 3.87 µg/mL) | MIC (Escherichia coli [2]): 136 µM | MIC (Escherichia coli [3]): 45.3 µM | MIC (Pseudomonas aeruginosa): inactive | MIC (Fusarium solani): 181 µM (≈ 125 µg/mL) | MIC (Staphylococcus aureus [4]): inactive | MIC (Escherichia coli [5]): 181 µM | MIC (Penicillium chrysogenum): 45.3 µM (≈ 31.3 µg/mL) | IC50 (L6): 5.32 µM | MIC (Listeria monocytogenes): inactive | MIC (Escherichia coli [6]): inactive | MIC (Aspergillus flavus): 362 µM (≈ 250 µg/mL) | Ratio (Stachybotrys chartarum [7]): 2 | MIC (Stachybotrys chartarum [8]): 45.3 µM (≈ 31.3 µg/mL) | MIC (Staphylococcus aureus [9]): 362 µM | MIC (Salmonella enterica): 11.3 µM

CC(=O)OC[C@H]1OC(OC(C)=O)[C@H](NC(=O)c2cn(C3CC3)c3cc(N4CCN(C(C)=O)CC4)c(F)cc3c2=O)[C@@H](OC(C)=O)[C@@H]1OC(C)=O (stereo not given in full)
MIC (Candida albicans): inactive | MIC (Escherichia coli [2]): 267 µM | MIC (Escherichia coli [3]): 178 µM | MIC (Pseudomonas aeruginosa): 11.1 µM | MIC (Fusarium solani): 356 µM (≈ 250 µg/mL) | MIC (Staphylococcus aureus [4]): inactive | MIC (Escherichia coli [5]): inactive | Ratio (Escherichia coli [10]): 2 | MIC (Penicillium chrysogenum): < 5.6 µM | IC50 (L6): 3.62 µM | MIC (Listeria monocytogenes): inactive | MIC (Escherichia coli [6]): inactive | MIC (Aspergillus flavus): 712 µM (≈ 500 µg/mL) | MIC (Stachybotrys chartarum [8]): 356 µM (≈ 250 µg/mL) | MIC (Staphylococcus aureus [9]): inactive | MIC (Salmonella enterica): 11.1 µM

COc1c(N2C[C@@H]3CCCN(C(C)=O)[C@@H]3C2)c(F)cc2c(=O)c(C(=O)N[C@H]3C(OC(C)=O)O[C@H](COC(C)=O)[C@@H](OC(C)=O)[C@@H]3OC(C)=O)cn(C3CC3)c12 (stereo not given in full)
MIC (Candida albicans): 80.9 µM (≈ 62.5 µg/mL) | MIC (Escherichia coli [2]): 485 µM | MIC (Escherichia coli [3]): 162 µM | MIC (Pseudomonas aeruginosa): 324 µM | MIC (Fusarium solani): 324 µM (≈ 250 µg/mL) | MIC (Staphylococcus aureus [4]): inactive | MIC (Escherichia coli [5]): inactive | MIC (Penicillium chrysogenum): 162 µM (≈ 125 µg/mL) | IC50 (L6): 5.53 µM | MIC (Listeria monocytogenes): < 5 µM | MIC (Escherichia coli [6]): 162 µM | MIC (Aspergillus flavus): 162 µM (≈ 125 µg/mL) | MIC (Stachybotrys chartarum [8]): 324 µM (≈ 250 µg/mL) | MIC (Staphylococcus aureus [9]): 162 µM | MIC (Salmonella enterica): inactive

COc1c(N2C[C@@H]3CCCN[C@@H]3C2)c(F)cc2c(=O)c(C(=O)O)cn(C3CC3)c12 [MOXIFLOXACIN]
MIC (Candida albicans): 1.1 µM (≈ 0.442 µg/mL) | MIC (Escherichia coli [2]): 3.4 µM | MIC (Escherichia coli [3]): < 0.5 µM | MIC (Pseudomonas aeruginosa): 71.5 µM | MIC (Fusarium solani): 286 µM (≈ 115 µg/mL) | MIC (Staphylococcus aureus [4]): < 0.5 µM | MIC (Escherichia coli [5]): < 0.5 µM | MIC (Penicillium chrysogenum): 1.1 µM (≈ 0.442 µg/mL) | IC50 (L6): 5.78 µM | MIC (Listeria monocytogenes): < 0.5 µM | MIC (Escherichia coli [6]): < 0.5 µM | MIC (Aspergillus flavus): 286 µM (≈ 115 µg/mL) | MIC (Stachybotrys chartarum [8]): 2.3 µM (≈ 0.923 µg/mL) | MIC (Staphylococcus aureus [9]): < 0.5 µM | MIC (Salmonella enterica): < 4.3 µM

CCn1cc(C(=O)O)c(=O)c2cc(F)c(N3CCNCC3)cc21 [NORFLOXACIN]
MIC (Candida albicans): < 5.9 µM | MIC (Escherichia coli [2]): 294 µM | MIC (Escherichia coli [3]): < 5.9 µM | MIC (Pseudomonas aeruginosa): 98 µM | MIC (Fusarium solani): 391 µM (≈ 125 µg/mL) | MIC (Staphylococcus aureus [4]): 24.4 µM | MIC (Escherichia coli [5]): 24.4 µM | MIC (Penicillium chrysogenum): 196 µM (≈ 62.5 µg/mL) | IC50 (L6): 3.43 µM | MIC (Listeria monocytogenes): < 5.9 µM | MIC (Escherichia coli [6]): 48.9 µM | MIC (Aspergillus flavus): 783 µM (≈ 250 µg/mL) | MIC (Stachybotrys chartarum [8]): 196 µM (≈ 62.5 µg/mL) | MIC (Staphylococcus aureus [9]): 24.4 µM | MIC (Salmonella enterica): < 5.9 µM

O=C(O)c1cn(C2CC2)c2cc(N3CCNCC3)c(F)cc2c1=O [CIPROFLOXACIN HYDROCHLORIDE]
MIC (Candida albicans): 0.3 µM | MIC (Pseudomonas aeruginosa): < 5.2 µM | MIC (Fusarium solani): < 10.6 µM | MIC (Staphylococcus aureus [4]): < 5.2 µM | MIC (Penicillium chrysogenum): < 10.6 µM | MIC (Listeria monocytogenes): 0.5 µM | MIC (Aspergillus flavus): inactive | MIC (Stachybotrys chartarum [8]): 85 µM | MIC (Staphylococcus aureus [9]): < 5.2 µM | MIC (Salmonella enterica): < 5.2 µM

COc1c(N2C[C@@H]3CCCN(C(C)=O)[C@@H]3C2)c(F)cc2c(=O)c(C(=O)N[C@H]3C(O)O[C@H](CO)[C@@H](O)[C@@H]3O)cn(C3CC3)c12 (stereo not given in full)
MIC (Candida albicans): 207 µM (≈ 125 µg/mL) | MIC (Escherichia coli [2]): 310 µM | MIC (Escherichia coli [3]): 828 µM | MIC (Pseudomonas aeruginosa): 51.8 µM | MIC (Fusarium solani): 207 µM (≈ 125 µg/mL) | MIC (Staphylococcus aureus [4]): inactive | MIC (Escherichia coli [5]): 207 µM | MIC (Penicillium chrysogenum): 1.7 µM (≈ 1.03 µg/mL) | IC50 (L6): 5.08 µM | MIC (Listeria monocytogenes): 103 µM | MIC (Escherichia coli [6]): 207 µM | MIC (Aspergillus flavus): 207 µM (≈ 125 µg/mL) | Ratio (Stachybotrys chartarum [7]): 100 | MIC (Stachybotrys chartarum [8]): 1.7 µM (≈ 1.03 µg/mL) | MIC (Staphylococcus aureus [9]): 207 µM | MIC (Salmonella enterica): inactive

CCn1cc(C(=O)N[C@H]2C(O)O[C@H](CO)[C@@H](O)[C@@H]2O)c(=O)c2cc(F)c(N3CCN(C(C)=O)CC3)cc21 (stereo not given in full)
Ratio (Escherichia coli [1]): 3 | MIC (Candida albicans): 59.9 µM (≈ 31.3 µg/mL) | MIC (Escherichia coli [2]): 89.8 µM | MIC (Escherichia coli [3]): 59.9 µM | MIC (Pseudomonas aeruginosa): inactive | MIC (Fusarium solani): 239 µM (≈ 125 µg/mL) | MIC (Staphylococcus aureus [4]): inactive | MIC (Escherichia coli [5]): 239 µM | MIC (Penicillium chrysogenum): 120 µM (≈ 62.5 µg/mL) | IC50 (L6): 3.72 µM | MIC (Listeria monocytogenes): inactive | MIC (Escherichia coli [6]): inactive | MIC (Aspergillus flavus): 478 µM (≈ 250 µg/mL) | MIC (Stachybotrys chartarum [8]): 120 µM (≈ 62.5 µg/mL) | MIC (Staphylococcus aureus [9]): 478 µM | MIC (Salmonella enterica): 14.9 µM

OC(Cn1cncn1)(Cn1cncn1)c1ccc(F)cc1F [FLUCONAZOLE]
MIC (Candida albicans): 408 µM (≈ 125 µg/mL) | MIC (Fusarium solani): 102 µM (≈ 31.3 µg/mL) | MIC (Penicillium chrysogenum): 204 µM (≈ 62.5 µg/mL) | MIC (Aspergillus flavus): 51 µM (≈ 15.6 µg/mL) | MIC (Stachybotrys chartarum [8]): 102 µM (≈ 31.3 µg/mL)

CC(=O)N1CCN(c2cc3c(cc2F)c(=O)c(C(=O)N[C@H]2C(O)O[C@H](CO)[C@@H](O)[C@@H]2O)cn3C2CC2)CC1 (stereo not given in full)
MIC (Candida albicans): inactive | MIC (Escherichia coli [2]): 702 µM | MIC (Escherichia coli [3]): 234 µM | MIC (Pseudomonas aeruginosa): inactive | MIC (Fusarium solani): 468 µM (≈ 250 µg/mL) | MIC (Staphylococcus aureus [4]): inactive | MIC (Escherichia coli [5]): inactive | MIC (Penicillium chrysogenum): 234 µM (≈ 125 µg/mL) | IC50 (L6): 4.03 µM | MIC (Listeria monocytogenes): inactive | MIC (Escherichia coli [6]): inactive | MIC (Aspergillus flavus): 234 µM (≈ 125 µg/mL) | MIC (Stachybotrys chartarum [8]): 468 µM (≈ 250 µg/mL) | MIC (Staphylococcus aureus [9]): inactive | MIC (Salmonella enterica): inactive
